The first test in a line: Growth inhibition of doxorubicin-sensitive human MES-SA cells after 48 hrs by MTT assay. In kind it is functional, cell-based.
Conditions: not given
In a few lines:
(§1)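 MES-SA or MES-SA/Dx5 cells in exponential growth were seeded at 1×10^5/mL in McCoy's 5A with 10% FCS, penicillin and streptomycin on poly-L-lysine-coated plates and held 4 h at 37 °C, 5% CO2. Doxorubicin was then added at final 0.04–10.00 µM (serial halving) for 48 h. Read-out was MTT, with dried formazan dissolved in DMSO and absorbance read. Survival% = (treated−blank)/(control−blank), and IC50 was taken from the survival–concentration plot.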
In general terms: Tetrazolium assays rely on reduction of a dye to a coloured formazan, in cell work by metabolically active cells.
For `COc1cccc2c1C(=O)c1c(O)c3c(c(O)c1C2=O)C[C@@](O)(C(=O)CO)C[C@@H]3O[C@H]1C[C@H](N)[C@H](O)[C@H](C)O1` [DOXORUBICIN], the half-inhibitory concentration (IC50) worked out at 347 nM.

A short description of the next test: Growth inhibition of doxorubicin-resistant human MES-SA/Dx5 cells after 48 hrs by MTT assay. In kind it is functional, cell-based. The note with it: MES-SA/Dx5, 48 h. In a few lines: as §1
`COc1cccc2c1C(=O)c1c(O)c3c(c(O)c1C2=O)C[C@@](O)(C(=O)CO)C[C@@H]3O[C@H]1C[C@H](N)[C@H](O)[C@H](C)O1` [DOXORUBICIN] registered an IC50 of 1550 nM.

The next test in a line: Growth inhibition of doxorubicin-resistant human MES-SA/Dx5 cells at 1.0 uM after 48 hrs by MTT assay. The test is classed as functional. The conditions noted are these: MES-SA/Dx5, 48 h. In a few lines:
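Exponential-phase MES-SA/Dx5 cells were seeded at 1×10^5/mL in McCoy's 5A with 10% FCS and penicillin/streptomycin on poly-L-lysine-coated wells and preincubated 4 h at 37 °C under 5% CO2. Compound was added in medium as a 1 µmol/L solution and cells were grown 48 h. In the MTT read-out, DMSO-dissolved formazan absorbance was measured. Inhibition% = 1 − (drug−blank)/(control−blank), with untreated cells as control and a cell-free blank.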
In turn, `CC1(C)N2Cc3[nH]c4ccccc4c3C[C@H]2C(=O)N1[C@@H](CCC(N)=O)C(=O)OCc1ccccc1` displayed an inhibition at 1 µM of 0%.
On the same count and under the same terms, the value for `CC1(C)N2Cc3[nH]c4ccccc4c3C[C@H]2C(=O)N1[C@@H](COCc1ccccc1)C(=O)OCc1ccccc1` was 0%.
The same measure, in the same setting: next, `CC1(C)N2Cc3[nH]c4ccccc4c3C[C@H]2C(=O)N1[C@@H](CC(=O)OCc1ccccc1)C(=O)OCc1ccccc1`: 31.2%; `C[C@@H](C(=O)OCc1ccccc1)N1C(=O)[C@@H]2Cc3c([nH]c4ccccc34)CN2C1(C)C`: 0%.
Same read-out and setting: the value for `CCC(C)[C@@H](C(=O)OCc1ccccc1)N1C(=O)[C@@H]2Cc3c([nH]c4ccccc34)CN2C1(C)C` (stereo partly specified) was 0%.
Regarding `CC1(C)N2Cc3[nH]c4ccccc4c3C[C@H]2C(=O)N1[C@@H](Cc1c[nH]c2ccccc12)C(=O)OCc1ccccc1`, 1 µM produced 0% inhibition.
For `CC1(C)N2Cc3[nH]c4ccccc4c3C[C@H]2C(=O)N1[C@@H](CCC(=O)OCc1ccccc1)C(=O)OCc1ccccc1`, 1 µM produced 13.4% inhibition.
On the same count and under the same terms, next, `CC1(C)N2Cc3[nH]c4ccccc4c3C[C@H]2C(=O)N1[C@@H](Cc1ccc(O)cc1)C(=O)OCc1ccccc1`: 0%.
In turn, `CC1(C)N2Cc3[nH]c4ccccc4c3C[C@H]2C(=O)N1[C@@H](CC(N)=O)C(=O)OCc1ccccc1` returned an inhibition at 1 µM of 0%.
As for `CC1(C)N2Cc3[nH]c4ccccc4c3C[C@H]2C(=O)N1[C@@H](Cc1ccccc1)C(=O)OCc1ccccc1`, the inhibition at 1 µM came to 31.2%.
Compound `CC(C)C[C@@H](C(=O)OCc1ccccc1)N1C(=O)[C@@H]2Cc3c([nH]c4ccccc34)CN2C1(C)C` displayed an inhibition at 1 µM of 38.9%.
Still for that read-out and setting: next, `CC(C)[C@@H](C(=O)OCc1ccccc1)N1C(=O)[C@@H]2Cc3c([nH]c4ccccc34)CN2C1(C)C`: 0%.
`CC1(C)N(CC(=O)OCc2ccccc2)C(=O)[C@@H]2Cc3c([nH]c4ccccc34)CN21` had an inhibition at 1 µM of 0%.
`CC1(C)N2Cc3[nH]c4ccccc4c3C[C@H]2C(=O)N1[C@@H](CCCCNC(=O)OCc1ccccc1)C(=O)OCc1ccccc1` yielded an inhibition at 1 µM of 0%.

The term IC50 denotes the midpoint of a concentration-inhibition curve. In general, inhibition refers to the relative decrease from the control value, in per cent.

The values are drawn from ChEMBL document CHEMBL1140516, “Dual-acting agents that possess reversing resistance and anticancer activities: Design, synthesis, MES-SA/Dx5 cell assay, and SAR of Benzyl 1,2,3,5,11,11a-hexahydro-3,3-dimethyl-1-oxo-6H-imidazo[3',4':1,2]pyridin[3,4-b]indol-2-substitutedacetates” (Bioorg Med Chem, 2007).
